3 substances from ChEMBL document CHEMBL1156720, “Synthesis and antimicrobial activity of dermaseptin S1 analogues” (Bioorg Med Chem, 2008) can be followed below.

Data set [1] concerns Staphylococcus aureus. The data set is described as follows: Antibacterial activity against Staphylococcus aureus Cowan 1 NCTC 8530 after 3 hrs by microdilution serial twofold assay. It is filed as functional. The settings on record: Cowan 1, 3 h, read-out: LD50 (the source's name). In a few lines: (§1)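 Mueller Hinton Broth static cultures grown at 37 °C and diluted to 5 × 10⁵ CFU/mL. Peptides were tested by twofold serial microdilution starting from 100 μg/mL in a final volume of 200 μL, with peptide-free controls. After 3 h incubation, cultures were serially 10-fold diluted in PBS and plated on Mueller Hinton Agar. Counts were taken after 24 h at 37 °C. Value is the dose giving 50% bacterial lethality.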

The subject of data set [2] is Pseudomonas aeruginosa. The data set is described as follows: Antibacterial activity against Pseudomonas aeruginosa ATCC 15442 after 24 hrs by microdilution serial twofold assay. The settings on record: ATCC 15442, 24 h. It is filed as functional.
For data set [3], the system named is Leishmania major. The data set is described as follows: Antileishmanial activity against Leishmania major MHOM/IL/67/JERICHO-2 assessed as protozoal viability after 24 hrs by dye exclusion method. It is filed as functional. In a few lines: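 Promastigotes grown at 25 °C in supplemented medium 199 containing 20% heat-inactivated FCS, then resuspended at 5 × 10⁵ viable/mL with serially diluted peptides. After 24 h at 25 °C with agitation, viable cells were counted by haemocytometer using trypan blue exclusion. LC₅₀ is the 50% survival reduction versus an untreated culture, fitted by nonlinear regression. Run in triplicate.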

Data set [4] relates to Staphylococcus aureus. Nature of the data set: Antibacterial activity against Staphylococcus aureus ATCC 6538P after 24 hrs by microdilution serial twofold assay. It is filed as functional.
Data set [5] relates to Escherichia coli. Nature of the data set: Antibacterial activity against Escherichia coli HB101 after 24 hrs by microdilution serial twofold assay. It is filed as functional. The settings on record: HB101, 24 h. In a few lines:
(§2)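 Bacteria grown in static culture at 37 °C in Mueller Hinton broth and diluted to 5 × 10⁵ CFU/mL. Peptides were tested by twofold serial microdilution starting from 100 μg/mL, with peptide-free control wells. The MIC was the lowest concentration with no rise in turbidity after overnight incubation at 37 °C. Values are means of at least two independent experiments run in duplicate.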

The test system of data set [6] is Escherichia coli. The data set is described as follows: Antibacterial activity against Escherichia coli HB101 after 3 hrs by microdilution serial twofold assay. It is filed as functional. The settings on record: HB101, 3 h, read-out: LD50 (the source's name). In short, it runs like this: as §1
For data set [7], the system named is Candida albicans. Nature of the data set: Antifungal activity against wild type Candida albicans by broth microdilution method. It is filed as functional. In a few lines:
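Wild-strain yeast was tested in triplicate by broth microdilution following NCCLS recommendations. The MIC was the lowest peptide concentration with no increase in turbidity after overnight incubation at 37 °C.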

Data set [8] is described as follows: Toxicity assessed as hemolytic activity in human red blood cells after 30 mins. It is filed as cell-based, Erythrocyte. The settings on record: read-out: HD50. In a few lines: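 Serially diluted peptides were incubated with 10⁸ washed human RBC (100 µL) for 30 min at 37 °C with agitation. After centrifugation at 900g for 10 min, haemoglobin in the supernatant was read at 550 nm. Distilled water gave maximal lysis. HC₅₀ is the mean from at least two independent experiments run in triplicate.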

Data set [9] concerns Leishmania major. The data set is described as follows: Antileishmanial activity against Leishmania major MHOM/IL/67/JERICHO-2 after 24 hrs by dye exclusion method. It is filed as functional. In short, it runs like this: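 Promastigotes were grown at 25 °C in medium 199 with 20% heat-inactivated FCS, penicillin/streptomycin, L-glutamine, HEPES, adenine, hemin and biotin. They were resuspended at 5 × 10⁵ viable cells/mL and exposed to serial peptide dilutions at 25 °C with agitation. Viability was counted by trypan blue exclusion in a haemocytometer.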

Data set [10] concerns Stenotrophomonas maltophilia. Nature of the data set: Antibacterial activity against Stenotrophomonas maltophilia FC after 24 hrs by microdilution serial twofold assay. It is filed as functional. In short, it runs like this: as §2
Data set [11] has as its system Staphylococcus aureus. Nature of the data set: Antibacterial activity against multi drug-resistant Staphylococcus aureus after 24 hrs by microdilution serial twofold assay. It is filed as functional. In a few lines:
(§3)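 Mueller Hinton Broth cultures grown statically at 37 °C and diluted to 5 × 10⁵ CFU/mL. Twofold serial microdilution from 100 μg/mL peptide, final volume 200 μL, with peptide-free controls. MIC is the lowest concentration with no turbidity increase after overnight incubation at 37 °C. Means come from at least two independent experiments run in duplicate.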

The subject of data set [12] is Staphylococcus aureus. The data set is described as follows: Antibacterial activity against Staphylococcus aureus Cowan 1 NCTC 8530 after 24 hrs by microdilution serial twofold assay. It is filed as functional. The settings on record: Cowan 1, 24 h. In short, it runs like this: as §2
Data set [13] deals with Bacillus subtilis. The data set is described as follows: Antibacterial activity against Bacillus subtilis ATCC 9466 after 24 hrs by microdilution serial twofold assay. It is filed as functional. The settings on record: ATCC 9466, 24 h.
Data set [14] deals with Burkholderia cepacia. The data set is described as follows: Antibacterial activity against Burkholderia cepacia 6/06 after 24 hrs by microdilution serial twofold assay. It is filed as functional. In short, it runs like this:
as §2

Data set [15] deals with Pseudomonas aeruginosa. Nature of the data set: Antibacterial activity against multi drug-resistant Pseudomonas aeruginosa after 24 hrs by microdilution serial twofold assay. It is filed as functional. In a few lines: as §3

Values joined by “and” are separate entries in the source; they are usually repeats but may differ in a detail not shown here. Equal values may be shown once.

Regarding H-ALWKTMLKKLGTMAL-NH2, the LC50 was 2700 nM in data set [1]; 19 µg/mL and 8.7 µM in [3]; 1400 nM in data set [6]. Besides, the MIC in [2] is over 47 µM; in data set [4], 5.7 µM; in data set [5], 2.9 µM; in data set [7] it was 23.7 µM; in data set [9], 50 µg/mL and 22.8 µM; in [10] it was over 45 µM. Also, the MIC is over 47 µM in data set [11]; 11.5 µM in [12]; 5.7 µM in [13]; 23.7 µM in data set [14]; over 47 µM in data set [15]. Also, the HC50 at 0.5 h in data set [8] is over 100 µM.

For the substance H-ALWKTMLKKLGTMALHAGK-NH2, the LC50 in [1] was 10700 nM; in data set [3], 22 µg/mL and 7.9 µM; in [6], under 1800 nM. Further, the minimal inhibitory concentration (MIC) in [5] is 3.6 µM; in [9], 50 µg/mL and 17.9 µM; in data set [12], 35.9 µM. In data set [8], the HC50 at 0.5 h is over 100 µM.

For the substance H-ALWKTMLKKLGTMALHAGKAALGAAADTI-NH2, the LC50 was under 1500 nM in data set [1]; 9.6 µg/mL and 2.3 µM in data set [3]; 2200 nM in data set [6]. The MIC in data set [5] is 2.7 µM; in data set [9] it was 25 µg/mL and 6.1 µM; in [12] it was 2.7 µM. The HC50 at 0.5 h in data set [8] was over 100 µM.
